Experimental data: ChEMBL document CHEMBL1821619 (Bioorg Med Chem Lett, 2011)

Tests used:
[1] = target: Histamine H3 receptor (Mus musculus, UniProt P58406); experiment: Displacement of [125I]Iodoproxyfan from mouse brain cortex histamine H3 receptor after 60 mins; assay type: tissue-based
In short: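 Competition binding used [125I]-iodoproxyfan against human recombinant H3R and native mouse brain cortex H3R. Ki values are means of at least two experiments run in duplicate or triplicate, reported as mean ± SEM.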

[2] = target: Cytochrome P450 3A4 (Homo sapiens, UniProt P08684); experiment: Inhibition of CYP3A4; assay type: ADME
Cytochrome P450 3A4, sequence (P08684 whole entry, canonical isoform): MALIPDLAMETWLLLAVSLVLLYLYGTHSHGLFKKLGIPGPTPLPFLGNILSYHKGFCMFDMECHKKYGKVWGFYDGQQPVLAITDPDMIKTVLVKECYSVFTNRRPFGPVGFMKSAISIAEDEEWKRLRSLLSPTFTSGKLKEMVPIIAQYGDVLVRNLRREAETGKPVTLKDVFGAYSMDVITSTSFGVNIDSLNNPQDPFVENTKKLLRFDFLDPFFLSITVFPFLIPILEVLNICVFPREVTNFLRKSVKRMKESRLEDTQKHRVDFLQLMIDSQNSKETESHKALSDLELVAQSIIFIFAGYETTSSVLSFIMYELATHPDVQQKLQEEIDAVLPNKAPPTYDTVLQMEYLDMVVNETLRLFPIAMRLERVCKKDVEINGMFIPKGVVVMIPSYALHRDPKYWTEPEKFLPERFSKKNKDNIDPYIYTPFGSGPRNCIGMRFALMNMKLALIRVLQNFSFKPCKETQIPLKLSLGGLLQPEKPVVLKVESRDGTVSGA
In short: (§1)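 Compounds were incubated at 37 ± 0.5 °C with agitation with human recombinant CYP isoforms, isoform-selective fluorescent substrates and an NADPH-generating system.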

[3] = target: Cytochrome P450 2D6 (Homo sapiens, UniProt P10635); experiment: Inhibition of CYP2D6; assay type: ADME; in short: as §1
Cytochrome P450 2D6, sequence (P10635 whole entry): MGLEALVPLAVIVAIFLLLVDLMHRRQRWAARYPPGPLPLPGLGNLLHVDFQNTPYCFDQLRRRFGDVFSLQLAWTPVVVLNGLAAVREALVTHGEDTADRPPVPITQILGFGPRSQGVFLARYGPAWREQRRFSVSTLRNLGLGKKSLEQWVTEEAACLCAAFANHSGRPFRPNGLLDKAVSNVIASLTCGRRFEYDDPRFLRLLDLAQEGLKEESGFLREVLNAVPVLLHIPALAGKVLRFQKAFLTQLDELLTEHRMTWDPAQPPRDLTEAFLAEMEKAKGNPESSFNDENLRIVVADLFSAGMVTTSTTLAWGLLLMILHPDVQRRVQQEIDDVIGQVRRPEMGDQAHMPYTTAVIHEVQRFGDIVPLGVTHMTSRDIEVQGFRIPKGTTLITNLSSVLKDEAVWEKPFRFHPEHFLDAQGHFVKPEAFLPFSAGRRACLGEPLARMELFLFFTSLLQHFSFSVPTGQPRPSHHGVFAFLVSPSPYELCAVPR

[4] = target: Cytochrome P450 2C9 (Homo sapiens, UniProt P11712); experiment: Inhibition of CYP2C9; assay type: ADME; in short: as §1
Cytochrome P450 2C9, sequence (P11712 whole entry): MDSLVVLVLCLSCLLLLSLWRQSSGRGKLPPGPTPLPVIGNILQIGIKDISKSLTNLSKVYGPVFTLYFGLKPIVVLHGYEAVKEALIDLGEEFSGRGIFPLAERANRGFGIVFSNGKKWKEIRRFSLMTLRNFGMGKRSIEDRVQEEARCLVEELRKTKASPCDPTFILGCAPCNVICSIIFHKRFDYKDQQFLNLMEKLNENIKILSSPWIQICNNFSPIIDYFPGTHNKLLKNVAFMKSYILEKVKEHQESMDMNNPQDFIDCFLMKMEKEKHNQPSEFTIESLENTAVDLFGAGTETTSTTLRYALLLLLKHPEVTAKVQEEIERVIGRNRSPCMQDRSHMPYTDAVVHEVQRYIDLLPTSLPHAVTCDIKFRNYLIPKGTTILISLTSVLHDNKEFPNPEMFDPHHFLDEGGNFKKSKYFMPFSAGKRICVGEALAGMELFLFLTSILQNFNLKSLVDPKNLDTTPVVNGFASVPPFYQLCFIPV

[5] = test system: Mus musculus; experiment: Inverse agonist activity at histamine H3 receptor in po dosed Swiss mouse assessed as brain N-tele-methylhistamine level measured after 90 mins by enzyme immunoassay; assay type: functional; details: 1.5 h
In short: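 Compounds were given orally to at least 6 male Swiss mice per dose. Brain N-tele-methylhistamine was measured by enzyme immunoassay 90 min after dosing. Intrinsic activity was scaled to ciproxifan as the reference full inverse agonist. ED50 is given as mean ± SEM.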

[6] = target: Histamine H3 receptor (Homo sapiens, UniProt Q9Y5N1); experiment: Displacement of [125I]Iodoproxyfan from recombinant human histamine H3 receptor expressed in HEK293 cells after 60 mins; assay type: cell-based
Histamine H3 receptor (Homo sapiens, UniProt Q9Y5N1), sequence (Q9Y5N1 whole entry): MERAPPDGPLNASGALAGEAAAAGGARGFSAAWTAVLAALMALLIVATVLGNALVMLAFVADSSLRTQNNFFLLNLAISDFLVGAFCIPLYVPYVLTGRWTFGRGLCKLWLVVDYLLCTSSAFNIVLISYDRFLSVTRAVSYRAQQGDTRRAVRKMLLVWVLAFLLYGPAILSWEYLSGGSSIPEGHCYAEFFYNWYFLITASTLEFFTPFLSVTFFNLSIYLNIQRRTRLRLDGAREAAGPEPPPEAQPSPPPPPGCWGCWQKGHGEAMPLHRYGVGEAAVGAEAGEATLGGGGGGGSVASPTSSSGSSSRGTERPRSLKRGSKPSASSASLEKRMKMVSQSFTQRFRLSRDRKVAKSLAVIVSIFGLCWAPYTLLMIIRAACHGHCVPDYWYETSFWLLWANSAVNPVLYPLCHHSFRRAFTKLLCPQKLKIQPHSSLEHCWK

[7] = target: CYP3A4 (Homo sapiens, UniProt P08684); experiment: Inhibition of CYP3A4 at 1 uM; assay type: ADME; in short: as §1
CYP3A4, sequence (P08684 whole entry): as the sequence (P08684 whole entry, canonical isoform) above

[8] = target: CYP2D6 (Homo sapiens, UniProt P10635); experiment: Inhibition of CYP2D6 at 1 uM; assay type: ADME; in short: as §1
CYP2D6, sequence (P10635 whole entry): as the sequence (P10635 whole entry) above

[9] = target: CYP2C9 (Homo sapiens, UniProt P11712); experiment: Inhibition of CYP2C9 at 1 uM; assay type: ADME; in short: as §1
CYP2C9, sequence (P11712 whole entry): as the sequence (P11712 whole entry) above

[10] = target: T1, hERG (KCNH2) (Homo sapiens, UniProt Q12809); experiment: Inhibition of human ERG expressed in HEK293 cells at 10 uM by patch clamp assay; assay type: cell-based; details: HEK293 cells expressing human ERG
T1 sequence (Q12809 whole entry): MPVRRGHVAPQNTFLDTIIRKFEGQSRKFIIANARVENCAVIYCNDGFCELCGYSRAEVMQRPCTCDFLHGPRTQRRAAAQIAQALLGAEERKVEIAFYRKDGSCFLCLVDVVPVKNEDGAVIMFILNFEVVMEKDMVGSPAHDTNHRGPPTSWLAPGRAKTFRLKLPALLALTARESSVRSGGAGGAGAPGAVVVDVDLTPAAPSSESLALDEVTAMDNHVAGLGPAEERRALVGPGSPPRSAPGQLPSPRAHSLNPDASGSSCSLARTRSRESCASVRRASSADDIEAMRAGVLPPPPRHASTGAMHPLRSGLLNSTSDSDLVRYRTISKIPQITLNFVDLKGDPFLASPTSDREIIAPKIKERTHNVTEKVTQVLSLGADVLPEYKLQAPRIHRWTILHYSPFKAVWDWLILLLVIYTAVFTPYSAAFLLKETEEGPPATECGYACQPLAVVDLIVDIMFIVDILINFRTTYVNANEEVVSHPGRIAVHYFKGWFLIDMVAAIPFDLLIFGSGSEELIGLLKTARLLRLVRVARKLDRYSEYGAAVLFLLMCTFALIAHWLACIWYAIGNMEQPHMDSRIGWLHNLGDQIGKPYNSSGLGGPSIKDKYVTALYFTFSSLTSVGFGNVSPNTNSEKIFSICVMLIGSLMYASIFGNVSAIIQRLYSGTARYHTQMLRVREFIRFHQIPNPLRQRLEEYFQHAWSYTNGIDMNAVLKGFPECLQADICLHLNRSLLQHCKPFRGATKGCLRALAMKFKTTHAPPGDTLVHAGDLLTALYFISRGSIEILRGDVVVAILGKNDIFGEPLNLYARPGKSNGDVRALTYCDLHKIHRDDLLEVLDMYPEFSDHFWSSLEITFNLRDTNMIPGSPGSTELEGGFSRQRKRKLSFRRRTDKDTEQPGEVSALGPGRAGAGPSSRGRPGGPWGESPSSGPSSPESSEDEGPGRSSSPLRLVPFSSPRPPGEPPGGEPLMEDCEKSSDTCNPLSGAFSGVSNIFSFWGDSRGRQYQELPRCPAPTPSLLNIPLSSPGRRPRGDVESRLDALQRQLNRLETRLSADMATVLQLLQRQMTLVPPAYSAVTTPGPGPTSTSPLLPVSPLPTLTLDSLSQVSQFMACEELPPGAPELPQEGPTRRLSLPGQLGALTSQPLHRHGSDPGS

[11] = test system: Liver microsomes; experiment: Metabolic stability in human liver microsomes at 100 nM upto 250 mins by LC-MS/MS; assay type: ADME, Microsome; details: 0.1 µM
In short: (§2)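 Compound at 100 nM was incubated with pooled human or mouse liver microsomes (0.5 mg/mL protein) plus NADP. Remaining compound was followed over time by LC-MS/MS.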

[12] = test system: Liver; experiment: Metabolic stability in mouse liver microsomes at 100 nM upto 250 mins by LC-MS/MS; assay type: ADME, Microsome; details: 0.1 µM; in short: as §2
[13] = AUC (0 to 8 hrs) in Swiss mouse plasma at 10 mg/kg, po by LC-MS/MS; assay type: ADME, organism-based; design: time < 8 hr, dose 10 mg/kg, route oral
In short: (§3)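 Male Swiss mice received a single 10 mg/kg oral dose. Compound was quantified in plasma and brain tissue by LC-MS/MS over 8 h, and AUC0-8h was derived. Data are mean ± SEM of 3 mice.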

[14] = AUC (0 to 8 hrs) in Swiss mouse brain at 10 mg/kg, po by LC-MS/MS; assay type: ADME, organism-based; design: time < 8 hr, dose 10 mg/kg, route oral; in short: as §3
[15] = Ratio of AUC (0 to 8 hrs) in Swiss mouse brain to AUC (0 to 8 hrs) in Swiss mouse plasma at 10 mg/kg, po by LC-MS/MS; assay type: ADME, organism-based; design: dose 10 mg/kg, route oral; details: brain and plasma, read-out: Ratio AUC
In short: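 Male Swiss mice given single 10 mg/kg oral dose; plasma and brain tissue sampled over 0–8 h and drug quantified by LC-MS/MS; AUC0-8h computed for each matrix, ratio brain to plasma; mean ± SEM of 3 mice.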

[16] = target: T1, hERG (KCNH2); experiment: Inhibition of human ERG expressed in HEK293 cells at 1 uM by patch clamp assay; assay type: cell-based; details: HEK293 cells expressing human ERG
[17] = AUC (0 to 3 hrs) in Swiss mouse brain at 10 mg/kg, po by LC-MS/MS; assay type: ADME, organism-based; design: time < 3 hr, dose 10 mg/kg, route oral
[18] = Tmax in Swiss mouse brain at 10 mg/kg, po by LC-MS/MS; assay type: ADME, organism-based; design: dose 10 mg/kg, route oral
[19] = AUC (0 to 3 hrs) in Swiss mouse plasma at 10 mg/kg, po by LC-MS/MS; assay type: ADME, organism-based; design: time < 3 hr, dose 10 mg/kg, route oral
[20] = Tmax in Swiss mouse plasma at 10 mg/kg, po by LC-MS/MS; assay type: ADME, organism-based; design: dose 10 mg/kg, route oral

Histamine H3 receptor (Mus musculus, UniProt P58406), sequence (P58406 whole entry): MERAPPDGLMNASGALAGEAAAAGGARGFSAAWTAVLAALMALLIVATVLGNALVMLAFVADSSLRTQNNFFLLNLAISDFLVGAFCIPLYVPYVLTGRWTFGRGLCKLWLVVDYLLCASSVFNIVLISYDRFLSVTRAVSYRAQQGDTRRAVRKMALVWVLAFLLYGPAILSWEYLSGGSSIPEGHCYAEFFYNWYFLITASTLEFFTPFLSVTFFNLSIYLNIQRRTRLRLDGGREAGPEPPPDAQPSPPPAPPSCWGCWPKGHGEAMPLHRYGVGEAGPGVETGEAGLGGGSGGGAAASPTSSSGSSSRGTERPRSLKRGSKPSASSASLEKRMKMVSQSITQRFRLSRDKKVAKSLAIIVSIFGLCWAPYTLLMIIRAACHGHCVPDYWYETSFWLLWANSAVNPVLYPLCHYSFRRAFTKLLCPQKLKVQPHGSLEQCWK

Row | Structure (SMILES) | Ki [1] [nM] | IC50 [4] [nM] | Ki [6] [nM] | inhibition at 1 µM [7] [%] | inhibition at 1 µM [8] [%] | inhibition at 1 µM [9] [%] | further results
1 | c1cc([C@H]2CC[C@H](N3CCOCC3)CC2)ccc1OCCCN1CCCCC1 | 1.6 | 44000 | 0.41 |  |  |  | IC50 [2]: 66200 nM; IC50 [3]: > 100000 nM; inhibition at 10 µM [10]: 34%; ED50 [5]: 1.3 mg/kg; Stability [11]: Stable; Stability [12]: Stable; AUC(0-t) at 8 h [13]: 2.11 µg·h/mL; AUC(0-t) at 8 h [14]: 15.6 µg·h/mL; Kp [15]: 7.4
2 | c1cc([C@H]2CC[C@@H](N3CCCC3)CC2)ccc1OCCCN1CCCCC1 | 1 | 22300 | 0.33 |  |  |  | IC50 [2]: 41700 nM; IC50 [3]: > 100000 nM; inhibition at 1 µM [16]: 11%; inhibition at 10 µM [10]: 15%
3 | OC1CCN([C@H]2CC[C@H](c3ccc(OCCCN4CCCCC4)cc3)CC2)CC1 |  |  | 0.57 | 3.3 | 15.7 | 3.4 | 
4 | c1cc([C@H]2CC[C@H](N3CCCCC3)CC2)ccc1OCCCN1CCCCC1 | 1 |  | 0.64 | 5.2 | 1.4 | 33.5 | inhibition at 1 µM [16]: 42%; ED50 [5]: 4.2 mg/kg
5 | c1cc([C@H]2CC[C@H](N3CCCC3)CC2)ccc1OCCCN1CCCCC1 | 0.33 | 15300 | 0.25 |  |  |  | IC50 [3]: > 100000 nM; inhibition at 1 µM [16]: 14%; inhibition at 10 µM [10]: 22%; ED50 [5]: 3 mg/kg
6 | CN1CCN([C@H]2CC[C@H](c3ccc(OCCCN4CCCCC4)cc3)CC2)CC1 | 2.3 |  | 0.32 | 20.9 | 3.4 | 3.4 | 
7 | c1cc([C@H]2CC[C@@H](N3CCOCC3)CC2)ccc1OCCCN1CCCCC1 |  |  | 0.67 |  |  |  | 
8 | CN1CCN([C@H]2CC[C@@H](c3ccc(OCCCN4CCCCC4)cc3)CC2)CC1 |  |  | 0.92 |  |  |  | 
9 | OC1CCN([C@H]2CC[C@@H](c3ccc(OCCCN4CCCCC4)cc3)CC2)CC1 |  |  | 0.92 |  |  |  | 
10 | c1cc(OCCCN2CCCCC2)ccc1CN1CCCCC1 [JNJ-5207852] |  |  |  |  |  |  | AUC(0-t) at 3 h [17]: 1.1 µg·h/mL; Tmax [18]: 3 h; AUC(0-t) at 3 h [19]: 1.04 µg·h/mL; Tmax [20]: 0.5 h

Further lines, with some results ahead:

Row | Ki [1] [nM] | IC50 [4] [nM] | Ki [6] [nM] | inhibition at 1 µM [7] [%] | inhibition at 1 µM [8] [%] | inhibition at 1 µM [9] [%] | Structure (SMILES) | further results
11 | 0.28 | 11300 |  |  |  |  | CN(C)[C@H]1CC[C@@H](c2ccc(OCCCN3CCCCC3)cc2)CC1 | IC50 [2]: 50000 nM; IC50 [3]: > 100000 nM; ED50 [5]: 3.7 mg/kg
12 |  | 1000 | 0.64 | 26.6 | -8.9 | 54.7 | CCCCN[C@H]1CC[C@H](c2ccc(OCCCN3CCCCC3)cc2)CC1 | 
13 |  |  | 3.2 |  |  |  | CN[C@H]1CC[C@H](c2ccc(OCCCN3CCCCC3)cc2)CC1 | 
14 |  |  | 5.5 |  |  |  | CN([C@H]1CC[C@H](c2ccc(OCCCN3CCCCC3)cc2)CC1)S(=O)(=O)c1ccccc1 | 
15 | 1.6 |  | 0.25 | 4.2 | 0.8 | -12.1 | c1cc([C@H]2CC[C@H](N3CCC3)CC2)ccc1OCCCN1CCCCC1 | inhibition at 10 µM [10]: 41%; ED50 [5]: 2.8 mg/kg
16 |  | 1000 | 0.53 | 25.4 | 2.9 | 53.9 | CCCCN[C@H]1CC[C@@H](c2ccc(OCCCN3CCCCC3)cc2)CC1 | 
17 |  |  | 0.29 |  |  |  | c1ccc(CN[C@H]2CC[C@@H](c3ccc(OCCCN4CCCCC4)cc3)CC2)cc1 | 
18 | 0.52 | 40700 |  |  |  |  | CN(C)[C@H]1CC[C@H](c2ccc(OCCCN3CCCCC3)cc2)CC1 | IC50 [2]: 42600 nM; IC50 [3]: > 100000 nM; ED50 [5]: 3.7 mg/kg
19 |  |  | 0.41 |  |  |  | c1ccc2c(c1)CN([C@H]1CC[C@@H](c3ccc(OCCCN4CCCCC4)cc3)CC1)C2 | 
20 |  |  | 0.34 |  |  |  | c1cc([C@H]2CC[C@@H](N3CCC3)CC2)ccc1OCCCN1CCCCC1 | 
21 | 1.4 |  | 0.17 | 8.9 | 21.9 | 25.1 | c1ccc2c(c1)CN([C@H]1CC[C@H](c3ccc(OCCCN4CCCCC4)cc3)CC1)C2 | 
22 |  |  | 0.56 | 26.1 | -7.8 | 52.9 | CC1CCN([C@H]2CC[C@@H](c3ccc(OCCCN4CCCCC4)cc3)CC2)CC1 | 
23 |  |  | 1.7 | 4.1 | 3.8 | 21.4 | O=C1CCC(c2ccc(OCCCN3CCCCC3)cc2)CC1 | 
24 | 2.1 | 1000 | 0.26 | 39.9 | 20 | 47.8 | c1ccc(CN[C@H]2CC[C@H](c3ccc(OCCCN4CCCCC4)cc3)CC2)cc1 | 
